Rows were chosen to be rich in hits. Some 1.6% of all compounds tested hit in one or more screens of this group.
eIF4H inh = inhibitors of RNA binding by human eIF4H. Q15056. eIF4H fluorescence polarization binding assay. inhibition, % at 35 µM. 0.94% of 290,000 active. AID 2012;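 also: calls also rest on retests at 20 µM and on dose response follow-up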
PABP FP inh = blocks human PABP binding to poly(A) RNA | P11940 | fluorescence polarization | calls only at 35 µM | 1% of 290,000 active | AID 2014;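 also: calls also rest on retests at 20 µM and on dose response follow-up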
TCR CD3 inh = human TCR-CD3 binding inhibition; TAMRA-labeled TCR probe fluorescence, biochemical; inhibition, % at 9.4 µM; 0.37% of 360,000 active; in the data active = inhibition above about 19%;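 also: recombinant mutant TCR 2C K166C tagged with TAMRA read by polarization; 0% = receptor in buffer alone and 100% = receptor with positive control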
MLLE-PAM2 inh = blocks PAM2 peptide binding to the PABP1 MLLE domain; P11940; GST-MLLE / FITC-PAM2 fluorescence polarization; inhibition, % at 20 µM; 0.36% of 360,000 active; AID 588489; in the data active = inhibition above about 35%, passing the limit was not always enough;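 also: plate controls were DMSO wells with GST-MLLE for no effect and wells lacking GST-MLLE protein for full effect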
RBBP9 inhibitor = human RBBP9 hydrolase inhibition; recombinant RBBP9, FP-Rh probe fluorescence polarization; inhibition, % at 7.94 µM; 0.2% of 220,000 active; AID 1515;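 active = inhibition above the campaign mean of all tested compounds plus 3 SD, cut at about 14% in these data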;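 also: plate controls were DMSO wells with RBBP9 for no effect and wells lacking RBBP9 protein for full effect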
Target sequence (O75884 whole entry, looked up): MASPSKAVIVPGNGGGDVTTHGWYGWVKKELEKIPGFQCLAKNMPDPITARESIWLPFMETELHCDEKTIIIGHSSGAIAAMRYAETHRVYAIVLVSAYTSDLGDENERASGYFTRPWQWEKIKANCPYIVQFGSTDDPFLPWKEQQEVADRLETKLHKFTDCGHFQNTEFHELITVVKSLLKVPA
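Test system: recombinant human RBBP9; Timing: 30 min then 45 min, 25 °C; Detection: fluorescence polarization; Control set: RBBP9 with DMSO as uninhibited control, no-protein wells as full inhibition; Compound dosing: one concentration, 7.94 µM nominal, 0.794% DMSO; Probe or stimulus: FP-Rh activity-based probe, 375 nM before mixing.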
Active calls of the source: *; i = inactive; ? = inconclusive; . = no result given; + = active, no number. Unless noted, no rule for the calls is given here.

SMILES	eIF4H inh	PABP FP inh	TCR CD3 inh	MLLE-PAM2 inh	RBBP9 inhibitor
CC(C)(C)C(=O)Nc1c2c(nn1-c1ccc(F)cc1)CSC2	5	i	2	37*	.
CC(=O)Nc1ccc(SC[C@H](C)CN2CC[C@H](C(C)(C)C)CCC2=O)cc1	.	.	7	46*	.
Brc1cccc(C2Nc3cccc4cccc(c34)N2)c1	46	i	-12	14	.
CC(=O)NC1(C(F)(F)F)N=C2SCCN2C1=O (stereo not given)	1	i	-5	28	-5
O=S1(=O)CC(O)C(Nc2ccccc2)C1 (stereo not given)	+	i	6	7	-12
Cc1ccc(-c2c(C)c(-c3ccc(F)cc3)nc(N)c2C#N)o1	76*	+	3	1	6
COc1ccc(CCNc2nc3ccccc3n3nnnc23)cc1OC	?	+	3	21	-8
CC(=O)c1cnc(N(C)C)s1	0	i	-2	6	-1
CCN1CCN(C(c2ccc(C(F)(F)F)cc2)c2ccc3cccnc3c2O)CC1 (stereo not given)	4	i	0	41*	.
CC(C)CNC(=S)N1CCC(NC(=O)c2ccco2)CC1	-8	i	0	-106	-2
Cc1c(C(=O)C(=O)NCCc2ccc(S(N)(=O)=O)cc2)c2ccccc2n1C	93*	+	5	-6	3
CCOC(=S)N/C(=N\S(=O)(=O)c1ccccc1)c1ccccc1	3	i	-2	16	9
COC(=O)CSc1[nH]c2ccccc2c1[N+](=O)[O-]	-4	i	-15	39*	5
CC(=O)C1=C(C)NC(=S)NC1c1ccccc1 (stereo not given)	.	.	1	.	.
CC(=O)Oc1cc(C)c(Cl)c2c(OC(C)=O)cc(C(C)=O)c(O)c12	.	.	11	.	.
C=CCCC1CN(Cc2ccc(OC)cc2)S(=O)(=O)c2c(F)cccc2O1 (stereo not given)	.	.	3	.	.
O=C(/C=C/c1ccc(-c2ccccc2[N+](=O)[O-])o1)c1ccco1	69	i	7	52*	7
COC(=O)C1=C(C)N(Cc2ccc(C(F)(F)F)cc2)C(=NCc2ccc(C(F)(F)F)cc2)NC1c1ccc(F)cc1 (stereo not given)	.	.	-2	.	.
Cc1ccccc1NC(=O)CN1C(=O)S/C(=C\c2cccn2-c2cccc(C(=O)O)c2)C1=O	81*	+	-2	6	-3
COC(=O)C1=C(C)N(Cc2ccc(F)cc2)C(=S)NC1c1ccccc1 (stereo not given)	.	.	-1	.	.
C[C@@H]1CN([C@H](C)CO)C(=O)c2cc(NC(=O)Nc3ccc(F)cc3)ccc2O[C@@H](C)CCCCO[C@@H]1CN(C)C(=O)CCCN(C)C	.	.	5	.	.
CCCCCc1c(O)nc(SCCN(CC)CC)[nH]c1=O	+	+	3	6	-6
COC(=O)[C@H](Cc1ccccc1)NC(=O)[C@H]1O[C@@H](n2cnc3c(=O)[nH]c(N)nc32)[C@H](O)[C@@H]1O	.	.	3	.	.
COc1ccc(NC(=O)N(C)C[C@H]2OCCCC[C@H](C)Oc3ccc(NC(=O)Nc4cccc5ccccc45)cc3C(=O)N([C@@H](C)CO)C[C@H]2C)cc1	.	.	0	.	.
CCOC(=O)c1cc(-c2ccco2)nc2c1c(C)nn2-c1ccccc1	36	i	10	-2	-11
SMILES	eIF4H inh	PABP FP inh	TCR CD3 inh	MLLE-PAM2 inh	RBBP9 inhibitor
O=C(c1ccco1)N1CCN(C(=O)c2cc(-c3ccncc3)nc3ccc(Br)cc23)CC1	.	.	0	-45	-3
CCN(CC)C(=O)CSc1nnc2nnc3cc(Cl)ccc3n12	?	?	3	67*	-11
c1ccc2[nH]c(CSc3nc4ccccc4o3)nc2c1	-15	i	-8	35*	-8
c1csc(-c2nnsc2-c2nc3ccccc3[nH]2)c1	69*	+	2	-1	-9
Cc1ccc(NC(=O)COC(=O)CSC(=S)N2CCOCC2)cc1	+	+	1	6	-5
O=C(NC1=NCCS1)c1csc2ccccc12	-4	i	1	36*	-1
CCOC(=O)COc1cccc2c(=O)n(CC(=O)N3CCCCC3)ccc12	103*	+	7	9	1
COCCn1c(C)cc(C(=O)COC(=O)c2cccc(O)c2)c1C	4	i	-7	-5	-4
COc1cc2c(cc1NC(=O)c1cccc([N+](=O)[O-])c1)oc1ccccc12	5	i	13	12	5
CCOC(=O)c1c(CSc2ccccc2)n(C)c2cc(Br)c(O)c(CN(C)C)c12	-8	i	3	8	-2
Nc1[nH]c(C(=O)c2ccccc2)c(-c2cccc3ccccc23)c1C(=O)NC1CCCCC1	.	.	-3	.	.
COc1cccc(CNC(=O)[C@H]2CCCN2C(=O)[C@H]2CCCN2C(=O)c2ccc(F)cc2F)c1	.	.	4	.	.

Screens: PubChem, several laboratories
